Measured values published in ChEMBL document CHEMBL1154048, “Design, synthesis and pharmacological evaluation of new 1-[3-(4-arylpiperazin-1-yl)-2-hydroxy-propyl]-3,3-diphenylpyrrolidin-2-one derivatives with antiarrhythmic, antihypertensive, and alpha-adrenolytic activity” (Eur J Med Chem, 2009).
Activity calls are given as the source filed them.

Tests used:
Rattus norvegicus [1] = species: Rattus norvegicus; test: Hypotensive activity in Wistar rat assessed as reduction in norepinephrine-induced systolic blood pressure response; assay type: functional, organism-based; conditions: Artery
How it was run: (§1)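 In anaesthetized rats, pressor responses were evoked by i.v. epinephrine, norepinephrine or methoxamine. Blood pressure was recorded through a heparin-saline-filled cannula in the carotid artery.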

[2] = target: T1, Adrenergic receptor alpha-1 (Rattus norvegicus, UniProt P15823+P23944+P43140); test: Displacement of [3H]prazosin from alpha1 adrenergic receptor in rat cerebral cortex by liquid scintillation counting; assay type: tissue-based
T1 sequence (P15823 whole entry): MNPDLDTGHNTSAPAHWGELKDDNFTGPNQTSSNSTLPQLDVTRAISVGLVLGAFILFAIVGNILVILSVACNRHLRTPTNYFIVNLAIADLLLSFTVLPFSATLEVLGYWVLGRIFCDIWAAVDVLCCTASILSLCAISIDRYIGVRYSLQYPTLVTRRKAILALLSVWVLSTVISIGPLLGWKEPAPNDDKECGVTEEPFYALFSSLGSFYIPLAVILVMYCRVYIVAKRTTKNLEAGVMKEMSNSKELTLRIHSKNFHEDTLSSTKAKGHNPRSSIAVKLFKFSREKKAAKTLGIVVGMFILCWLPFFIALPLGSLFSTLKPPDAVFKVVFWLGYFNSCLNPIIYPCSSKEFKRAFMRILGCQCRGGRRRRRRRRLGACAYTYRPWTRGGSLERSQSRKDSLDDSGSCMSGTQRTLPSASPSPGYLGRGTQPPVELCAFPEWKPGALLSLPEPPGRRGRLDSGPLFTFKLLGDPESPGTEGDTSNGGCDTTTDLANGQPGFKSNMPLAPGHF
T1 sequence (P23944 whole entry): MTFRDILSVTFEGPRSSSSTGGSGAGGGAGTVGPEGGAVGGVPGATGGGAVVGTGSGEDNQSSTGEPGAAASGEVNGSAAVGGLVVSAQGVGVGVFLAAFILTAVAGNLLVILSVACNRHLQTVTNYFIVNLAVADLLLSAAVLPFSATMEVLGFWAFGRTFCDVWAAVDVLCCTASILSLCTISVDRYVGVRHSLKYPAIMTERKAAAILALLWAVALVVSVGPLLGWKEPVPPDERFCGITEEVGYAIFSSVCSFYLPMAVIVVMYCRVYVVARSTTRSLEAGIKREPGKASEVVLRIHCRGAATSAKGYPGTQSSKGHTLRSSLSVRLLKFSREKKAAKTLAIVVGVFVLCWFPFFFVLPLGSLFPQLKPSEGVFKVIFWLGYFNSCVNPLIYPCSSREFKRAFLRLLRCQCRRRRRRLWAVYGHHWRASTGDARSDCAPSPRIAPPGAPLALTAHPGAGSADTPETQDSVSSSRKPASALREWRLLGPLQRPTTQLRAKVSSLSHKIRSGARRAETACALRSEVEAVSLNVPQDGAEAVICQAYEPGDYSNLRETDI
T1 sequence (P43140 whole entry): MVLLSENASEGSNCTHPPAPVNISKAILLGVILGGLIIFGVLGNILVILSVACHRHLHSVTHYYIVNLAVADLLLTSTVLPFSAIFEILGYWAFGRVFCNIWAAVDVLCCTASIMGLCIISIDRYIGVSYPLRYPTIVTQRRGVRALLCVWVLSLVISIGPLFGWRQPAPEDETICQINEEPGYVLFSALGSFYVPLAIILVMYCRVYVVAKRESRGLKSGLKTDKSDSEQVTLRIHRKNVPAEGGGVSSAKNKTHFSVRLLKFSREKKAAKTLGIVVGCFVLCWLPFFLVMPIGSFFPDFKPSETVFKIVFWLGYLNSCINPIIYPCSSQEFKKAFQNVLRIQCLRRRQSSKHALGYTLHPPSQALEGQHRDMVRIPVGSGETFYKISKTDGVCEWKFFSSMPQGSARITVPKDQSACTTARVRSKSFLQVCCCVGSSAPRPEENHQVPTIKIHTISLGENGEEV
How it was run: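 Rat cerebral cortex was homogenized in ice-cold 50 mM Tris–HCl pH 7.6, centrifuged 20 000 × g for 20 min at 0–4 °C, and washed once more. Membranes were incubated with [3H]prazosin 0.2 nM and seven to eight compound concentrations (10^-11–10^-4 M), with phentolamine defining nonspecific binding. Bound ligand was filtered on glass fiber and counted by liquid scintillation. Runs were in duplicate, and Ki was calculated by Cheng–Prusoff.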

Rattus norvegicus [3] = species: Rattus norvegicus; test: Hypotensive activity in Wistar rat assessed as reduction in methoxamine-induced systolic blood pressure response; assay type: functional, organism-based; conditions: Artery; how it was run: as §1
Rattus norvegicus [4] = species: Rattus norvegicus; test: Hypotensive activity in Wistar rat assessed as reduction in epinephrine-induced systolic blood pressure response; assay type: functional, organism-based; conditions: Artery; how it was run: as §1
Rattus norvegicus [5] = test: Antiarrhythmic activity against adrenaline-induced arrhythmia in iv dosed rat assessed as reduction in bigeminy administered 15 mins before adrenaline challenge; assay type: functional, organism-based; conditions: Heart
How it was run: (§2)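 Rats anaesthetized with thiopental 60 mg/kg ip received the compound i.v. 15 min before an i.v. adrenaline challenge. Rhythm disturbances were recorded for 15 min after adrenaline. Activity was defined as absence of premature beats and inhibition of disturbances versus controls. ED50 values, with confidence limits, were derived by Litchfield–Wilcoxon from three groups of six animals.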

Rattus norvegicus [6] = test: Hypotensive activity in Wistar rat assessed as reduction in epinephrine-induced blood pressure response at 5 mg/kg; assay type: functional, organism-based; parameters: dose 5 mg/kg; how it was run: as §1
Rattus norvegicus [7] = test: Hypotensive activity in normotensive Wistar rat assessed as diastolic blood pressure at 5 mg/kg, iv after 20 mins (Rvb=125.5 +/- 0.6 mmHg); assay type: functional, Artery
Rattus norvegicus [8] = test: Hypotensive activity in Wistar rat assessed as reduction in methoxamine-induced pressure response at 5 mg/kg; assay type: functional, organism-based; parameters: dose 5 mg/kg; how it was run: as §1
Rattus norvegicus [9] = test: Antiarrhythmic activity against adrenaline-induced arrhythmia in iv dosed rat assessed as reduction in ventricular extrasystole administered 15 mins before adrenaline challenge; assay type: functional, organism-based; conditions: Heart; how it was run: as §2
Rattus norvegicus [10] = test: Antiarrhythmic activity against adrenaline-induced arrhythmia in iv dosed rat assessed as reduction in supraventricular extrasystole administered 15 mins before adrenaline challenge; assay type: functional, organism-based; conditions: Heart; how it was run: as §2
Rattus norvegicus [11] = test: Antiarrhythmic activity against adrenaline-induced arrhythmia in iv dosed rat assessed as reduction in mortality rate administered 15 mins before adrenaline challenge; assay type: functional, organism-based; conditions: Heart; how it was run: as §2
Rattus norvegicus [12] = test: Hypotensive activity in Wistar rat assessed as reduction in norepinephrine-induced blood pressure response at 5 mg/kg; assay type: functional, organism-based; parameters: dose 5 mg/kg; how it was run: as §1
Rattus norvegicus [13] = test: Antiarrhythmic activity against adrenaline-induced arrhythmia in iv dosed rat assessed as inhibition of cardiac rhythm disturbance administered 15 mins before adrenaline challenge; assay type: functional; conditions: Heart; how it was run: as §2
Rattus norvegicus [14] = test: Antiarrhythmic activity against adrenaline-induced arrhythmia in rat assessed as reduction in supraventricular extrasystole at 5 mg/kg, iv administered 15 mins before adrenaline challenge; assay type: functional, organism-based; parameters: dose 5 mg/kg; conditions: Heart
How it was run: (§3)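 Rats anaesthetized with thiopental 60 mg/kg ip were dosed i.v. 15 min before an i.v. adrenaline challenge. Cardiac rhythm disturbances (bradycardia, extrasystoles, bigeminy, blocks) were recorded for 15 min after adrenaline and compared with controls.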

Rattus norvegicus [15] = test: Antiarrhythmic activity against adrenaline-induced arrhythmia in rat assessed as reduction in reflex bradycardia at 5 mg/kg, iv administered 15 mins before adrenaline challenge; assay type: functional, organism-based; parameters: dose 5 mg/kg; conditions: Heart; how it was run: as §3
Rattus norvegicus [16] = test: Antiarrhythmic activity against adrenaline-induced arrhythmia in rat assessed as reduction in bigeminy at 5 mg/kg, iv administered 15 mins before adrenaline challenge; assay type: functional, organism-based; parameters: dose 5 mg/kg; conditions: Heart; how it was run: as §3
Rattus norvegicus [17] = test: Antiarrhythmic activity against adrenaline-induced arrhythmia in rat assessed as reduction in ventricular extrasystole at 5 mg/kg, iv administered 15 mins before adrenaline challenge; assay type: functional, organism-based; parameters: dose 5 mg/kg; conditions: Heart; how it was run: as §3
Rattus norvegicus [18] = test: Antiarrhythmic activity against adrenaline-induced arrhythmia in rat assessed as reduction in cardiac block at 5 mg/kg, iv administered 15 mins before adrenaline challenge; assay type: functional, organism-based; parameters: dose 5 mg/kg; conditions: Heart; how it was run: as §3

| pKi [2] | Structure (SMILES) | Activity (Rattus norvegicus [1]) | Activity (Rattus norvegicus [3]) | Activity (Rattus norvegicus [4]) | Activity (Rattus norvegicus [5]) | Activity (Rattus norvegicus [6]) | Activity (Rattus norvegicus [7]) [mmHg] | Activity (Rattus norvegicus [8]) | Activity (Rattus norvegicus [9]) | Activity (Rattus norvegicus [10]) | Activity (Rattus norvegicus [11]) | Activity (Rattus norvegicus [12]) | ED50 (Rattus norvegicus [13]) [mg/kg] | Activity (Rattus norvegicus [14]) | Activity (Rattus norvegicus [15]) | Activity (Rattus norvegicus [16]) | Activity (Rattus norvegicus [17]) | Activity (Rattus norvegicus [18]) |
| --- | --- | --- | --- | --- | --- | --- | --- | --- | --- | --- | --- | --- | --- | --- | --- | --- | --- | --- |
| 5.36 | COc1ccc(N2CCN(CC(O)CN3CCC(c4ccccc4)(c4ccccc4)C3=O)CC2)cc1.Cl.Cl (centres undefined) | inactive | inactive | inactive | – | – | – | – | – | – | – | – | – | – | – | – | – | – |
| 6.74 | Cl.Cl.O=C1N(CC(O)CN2CCN(c3ccccc3)CC2)CCC1(c1ccccc1)c1ccccc1 (centres undefined) | – | – | – | Active | Active | 116.5 | Active | Active | Active | Active | Active | 1.9 | – | – | – | – | – |
| 6.8 | COc1ccccc1N1CCN(CC(O)CN2CCC(c3ccccc3)(c3ccccc3)C2=O)CC1.Cl.Cl (centres undefined) | – | – | – | Active | Active | – | Active | Active | Active | Active | Active | 2.05 | – | – | – | – | – |
| 6.69 | Cc1ccccc1N1CCN(CC(O)CN2CCC(c3ccccc3)(c3ccccc3)C2=O)CC1.Cl.Cl (centres undefined) | – | – | – | – | Active | – | Active | – | – | Active | Active | 1.4 | Active | Active | Active | Active | Active |
| 7.28 | CCOc1ccccc1N1CCN(CC(O)CN2CCC(c3ccccc3)(c3ccccc3)C2=O)CC1.Cl.Cl (centres undefined) | – | – | – | – | Active | – | Active | – | – | Active | Active | 1.1 | Active | Active | Active | Active | Active |
| 5.89 | Cl.Cl.O=C1N(CC(O)CN2CCN(c3ccccc3C(F)(F)F)CC2)CCC1(c1ccccc1)c1ccccc1 (centres undefined) | inactive | inactive | inactive | Active | – | – | – | Active | Active | Active | – | 3.9 | – | – | – | – | – |
